Laboratory results reported in PubChem BioAssay.

Assay: Restrictive medium S. cerevisiae growth inhibition, OD615, pilot screen of yeast lifespan reduction project, restrictive growth control (AID 706);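 note: modified DeaD lifespan yeast strain shifted to restrictive glucose medium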
Conditions: OD615, 48 h, at 10 µM, stronger effect = higher value;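 active = growth inhibition above a set limit, 3 SD over mean compound inhibition, in both replicates (cut at about 43% in these data); inconclusive = above the limit in only one replicate; inactive = at or below the limit in both replicates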
Method in brief: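 System: modified S. cerevisiae. Buffer or medium: CSMM-D glucose medium. Incubation: 4 h pre-growth plus 48 h compound exposure, 30 °C. Detection: absorbance (optical density) measured at 615 nm.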

Growth inhibition, inactive:
CCN(c1ccccc1)c1cc(C)nc2nc(C)nn12 -3.25%
Cc1sc(NC(=O)CCCC(=O)O)c(C#N)c1C 16.8%
CCOc1ccc2nc(N3CCC(C(=O)Nc4nnc(CC)s4)CC3)sc2c1 -21.7%
O=C(CN1C(=O)C2C3C=CC(C3)C2C1=O)Nc1ccc2nccnc2c1 (stereo not given) -1.04%
Cn1nc(CC(=O)NC2CCCCCC2)c2ccccc2c1=O 6.03%
O=C(C1CCN(S(=O)(=O)c2cccc3cccnc23)CC1)N1CCCC1 7.97%
COc1ccc(CNc2oc(C)nc2C#N)cc1 5.62%
CCOc1ccc2nc(N3CCC(C(=O)N4CCN(c5ccccn5)CC4)CC3)sc2c1 -8.55%
CC(=NCc1cccnc1)C1=C(O)c2ccccc2C1=O 9.76%
CC1CSc2nnc(CCc3ccccc3)n21 (stereo not given) -7.96%
Nn1c(SC/C=C/c2ccccc2)nnc1-c1ccccn1 -10%
Cc1cc(-c2nnc(-c3cc4ccccc4oc3=O)o2)c(C)n1-c1ccccc1 -2.88%
COc1ccc(NS(=O)(=O)c2ccc(NS(=O)(=O)c3ccc(C)cc3)cc2)nn1 -7.58%
CCC(C)C1C(C#N)=C(N)Oc2n[nH]c(-c3ccccc3)c21 (stereo not given) -3.89%
Cc1c(NC2=C(Cl)C(=O)N(c3ccccc3)C2=O)c(=O)n(-c2ccccc2)n1C 28.3%
COc1ccc(C2C(C(=O)NCCN3CCOCC3)c3ccccc3C(=O)N2C)cc1OC (stereo not given) -2.97%
CN1C(=O)CS(=O)c2ccc(C(=O)NC3CC3)cc21 (stereo not given) -0.875%
COc1ccc(CN2CCN(c3ncccn3)CC2)c(OC)c1 3.13%
Cc1ccc(CSc2nc3c(c(=O)[nH]c(=O)n3C)n2CCC(C)C)cc1 -11.3%
COC(=O)C1C(=O)CC(C)(O)C(C(=O)OC)C1c1ccc2c(c1)OCO2 (stereo not given) -17%
Cn1c(NC(=O)c2ccc(Cl)cc2Cl)cc(=O)n(C)c1=O 0.265%
CCCCC1CCC(c2nc(-c3cccnc3)no2)CC1 (stereo not given) 9.22%
CCc1nnc(NC(=O)CSc2nnc(Cc3cccn3C)n2C)s1 30.4%
COc1ccc(-c2noc(-c3cccc(OC)c3OC)n2)cc1OC -10.4%
CCCc1cc(C(=O)N2CCN(C(c3ccccc3)c3ccccc3)CC2)no1 -6.91%
CCN(CC)CCCNC(=O)c1cc(-c2ccc(O)cc2)on1 9.75%
COc1ccccc1-n1c(SC)nc(O)cc1=O -7.61%
CSC1=NCCN1C(=O)c1ccc(Br)o1 -7.89%
CCNC(=O)c1c(N)sc2c1CCCCC2 1.6%
COc1cc(OC)c(NC(=O)c2ccc(Br)o2)cc1Cl 7.46%
COc1ccc(OC)c(NC(=O)NC2(C(F)(F)F)Oc3ccccc3O2)c1 0.635%
O=C(Nc1cnc2ccccc2c1)c1ccncc1 -8.73%
Cc1ccc(-c2nn(-c3ccccc3)cc2C(=O)N2CCOCC2)cc1 -8.34%
CCN(CC)CCNC(=O)Cn1nc(Cc2cccnc2)c2ccccc2c1=O -2.59%
CC(=O)c1ccc(OCC(O)CN2CCC(C)CC2)cc1 (stereo not given) 9.25%
COC(=O)c1cccnc1-n1c(=O)c2cccnc2n(Cc2cccc(OC)c2)c1=O 4.94%
Cc1cc(NS(=O)(=O)c2ccc(NC(=O)Nc3ccccc3)cc2)no1 -7.87%
CSCC[C@@H](C(=O)O)N1Cc2ccccc2C1=O 6.17%
CCC(NC(=O)c1ccccc1NC(=O)c1ccco1)C(=O)NC1CCCCC1 (stereo not given) 7.98%
CC(C)N(Cc1ccccc1)C(=O)c1cnc2n(c1=O)CCS2 -28.5%
